Laboratory results reported in ChEMBL document CHEMBL5712901, “DOT1L inhibition blocks multiple myeloma cell proliferation by suppressing IRF4-MYC signaling” (2019).
Calls of active or inactive are those of the source.

Legend:
MM1.S [1] = assay: Upregulation of IQCE gene in human MM1.S cells at 1 uM for 6 days by; type: functional, cell-based; details: time 6.0 day
RPMI-8226 [2] = assay: Upregulation of CHRNA6 gene in human RPMI-8226 cells at 1 uM for 6 days by; type: functional, cell-based; details: time 6.0 day
Method in brief: (§1)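 Human myeloma lines RPMI-8226 and MM.1S exposed to 1 μM DOT1L inhibitor, or DMSO, for 6 days. Whole-genome expression profiled on gene expression microarray.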

RPMI-8226 [3] = assay: Upregulation of CPQ gene in human RPMI-8226 cells at 1 uM for 6 days by; type: functional, cell-based; details: time 6.0 day; method in brief: as §1
MM1.S [4] = assay: Upregulation of FNBP1L gene in human MM1.S cells at 1 uM for 6 days by; type: functional, cell-based; details: time 6.0 day; method in brief: as §1
MM1.S [5] = assay: Upregulation of XKR3 gene in human MM1.S cells at 1 uM for 6 days by; type: functional, cell-based; details: time 6.0 day
MM1.S [6] = assay: Upregulation of CCR2 gene in human MM1.S cells at 1 uM for 6 days by; type: functional, cell-based; details: time 6.0 day
RPMI-8226 [7] = assay: Upregulation of EMID1 gene in human RPMI-8226 cells at 1 uM for 6 days by; type: functional, cell-based; details: time 6.0 day; method in brief: as §1
RPMI-8226 [8] = assay: Upregulation of AGPAT9 gene in human RPMI-8226 cells at 1 uM for 6 days by; type: functional, cell-based; details: time 6.0 day
RPMI-8226 [9] = assay: Upregulation of FCGR2B gene in human RPMI-8226 cells at 1 uM for 6 days by; type: functional, cell-based; details: time 6.0 day; method in brief: as §1
RPMI-8226 [10] = assay: Upregulation of MILR1 gene in human RPMI-8226 cells at 1 uM for 6 days by; type: functional, cell-based; details: time 6.0 day
RPMI-8226 [11] = assay: Upregulation of CARD6 gene in human RPMI-8226 cells at 1 uM for 6 days by; type: functional, cell-based; details: time 6.0 day
MM1.S [12] = assay: Upregulation of ENC1 gene in human MM1.S cells at 1 uM for 6 days by; type: functional, cell-based; details: time 6.0 day; method in brief: as §1
MM1.S [13] = assay: Upregulation of PTGER4 gene in human MM1.S cells at 1 uM for 6 days by; type: functional, cell-based; details: time 6.0 day
RPMI-8226 [14] = assay: Upregulation of CAPN2 gene in human RPMI-8226 cells at 1 uM for 6 days by; type: functional, cell-based; details: time 6.0 day
RPMI-8226 [15] = assay: Upregulation of SORL1 gene in human RPMI-8226 cells at 1 uM for 6 days by; type: functional, cell-based; details: time 6.0 day
RPMI-8226 [16] = assay: Upregulation of ID2 gene in human RPMI-8226 cells at 1 uM for 6 days by; type: functional, cell-based; details: time 6.0 day
MM1.S [17] = assay: Upregulation of RAPGEF2 gene in human MM1.S cells at 1 uM for 6 days by; type: functional, cell-based; details: time 6.0 day
RPMI-8226 [18] = assay: Upregulation of CCR2 gene in human RPMI-8226 cells at 1 uM for 6 days by; type: functional, cell-based; details: time 6.0 day
RPMI-8226 [19] = assay: Upregulation of HLA-DPB1 gene in human RPMI-8226 cells at 1 uM for 6 days by; type: functional, cell-based; details: time 6.0 day
MM1.S [20] = assay: Upregulation of IFN in human MM1.S cells assessed as increase in IFI44 gene at 1 uM for 6 days by qRT-PCR analysis; type: functional, cell-based; details: time 6.0 day
RPMI-8226 [21] = assay: Upregulation of IFITM3 gene in human RPMI-8226 cells at 1 uM for 6 days by; type: functional, cell-based; details: time 6.0 day
MM1.S [22] = assay: Upregulation of GPD2 gene in human MM1.S cells at 1 uM for 6 days by; type: functional, cell-based; details: time 6.0 day; method in brief: as §1
RPMI-8226 [23] = assay: Upregulation of FNBP1 gene in human RPMI-8226 cells at 1 uM for 6 days by; type: functional, cell-based; details: time 6.0 day
RPMI-8226 [24] = assay: Upregulation of CCDC96 gene in human RPMI-8226 cells at 1 uM for 6 days by; type: functional, cell-based; details: time 6.0 day
RPMI-8226 [25] = assay: Upregulation of TP53I3 gene in human RPMI-8226 cells at 1 uM for 6 days by; type: functional, cell-based; details: time 6.0 day
MM1.S [26] = assay: Upregulation of CTSH gene in human MM1.S cells at 1 uM for 6 days by; type: functional, cell-based; details: time 6.0 day; method in brief: as §1
RPMI-8226 [27] = assay: Upregulation of NREP gene in human RPMI-8226 cells at 1 uM for 6 days by; type: functional, cell-based; details: time 6.0 day
RPMI-8226 [28] = assay: Effect on human RPMI-8226 cells assessed as change in IRF4 mRNA level at 1 uM for 6 days by qRT-PCR analysis; details: time 6.0 day
MM1.S [29] = assay: Upregulation of SGK1 gene in human MM1.S cells at 1 uM for 6 days by; type: functional, cell-based; details: time 6.0 day
RPMI-8226 [30] = assay: Upregulation of PTGER4 gene in human RPMI-8226 cells at 1 uM for 6 days by; type: functional, cell-based; details: time 6.0 day
MM1.S [31] = assay: Upregulation of NTNG1 gene in human MM1.S cells at 1 uM for 6 days by; type: functional, cell-based; details: time 6.0 day
RPMI-8226 [32] = assay: Upregulation of CCDC74B gene in human RPMI-8226 cells at 1 uM for 6 days by; type: functional, cell-based; details: time 6.0 day
RPMI-8226 [33] = assay: Upregulation of MS4A4A gene in human RPMI-8226 cells at 1 uM for 6 days by; type: functional, cell-based; details: time 6.0 day
RPMI-8226 [34] = assay: Upregulation of GNAI1 gene in human RPMI-8226 cells at 1 uM for 6 days by; type: functional, cell-based; details: time 6.0 day; method in brief: as §1
RPMI-8226 [35] = assay: Upregulation of ANXA2R gene in human RPMI-8226 cells at 1 uM for 6 days by; type: functional, cell-based; details: time 6.0 day
MM1.S [36] = assay: Upregulation of ZSCAN31 gene in human MM1.S cells at 1 uM for 6 days by; type: functional, cell-based; details: time 6.0 day
RPMI-8226 [37] = assay: Upregulation of IFIT1 gene in human RPMI-8226 cells at 1 uM for 6 days by; type: functional, cell-based; details: time 6.0 day
MM1.S [38] = assay: Upregulation of PRRT2 gene in human MM1.S cells at 1 uM for 6 days by; type: functional, cell-based; details: time 6.0 day
MM1.S [39] = assay: Upregulation of HLA-DPB1 gene in human MM1.S cells at 1 uM for 6 days by; type: functional, cell-based; details: time 6.0 day; method in brief: as §1
RPMI-8226 [40] = assay: Upregulation of ALPK1 gene in human RPMI-8226 cells at 1 uM for 6 days by; type: functional, cell-based; details: time 6.0 day
RPMI-8226 [41] = assay: Effect on human RPMI-8226 cells assessed as change in KLF2 mRNA level at 1 uM for 3 days by ChIP-qPCR analysis; type: functional, cell-based; details: time 3.0 day
Method in brief: (§2)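 ChIP-qPCR for H3K79me2 at IRF4-MYC signaling genes after 1 μM inhibitor or DMSO for 3 days. Signal normalized to input DNA. An intergenic region 28 kb upstream of KLF2 served as negative control. Mean of 3 replications ± SEM.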

MM1.S [42] = assay: Effect on human MM1.S cells assessed as change in PRDM1 mRNA level at 1 uM for 3 days by ChIP-qPCR analysis; type: functional, cell-based; details: time 3.0 day; method in brief: as §2
RPMI-8226 [43] = assay: Induction of cell cycle arrest in human RPMI-8226 cells assessed as decrease in accumulation of cells at S phase at 1 uM for 6 days; type: functional, cell-based; details: time 6.0 day
Method in brief: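 Flow cytometric cell cycle analysis of RPMI-8226 and MM.1S cells treated with 1 μM DOT1L inhibitor or DMSO for 6 days. Sub-G1, G0-G1 and S phase populations scored. Summary is from 3 replications, mean ± SEM.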

RPMI-8226 [44] = assay: Antitumor activity against compound pretreated cells human RPMI-8226 cells at 1 uM for 3 days xenografted in SCID mouse assessed as reduction of tumor volume measured upto 36 days; type: functional, cell-based; details: time 39.0 day
Method in brief: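 Ex vivo pretreatment: RPMI-8226 cells exposed to 1 μM DOT1L inhibitor or DMSO for 3 days. Then 1 × 10^7 cells in 200 μl RPMI-1640 injected subcutaneously into the thighs of 6-week-old C.B-17 SCID mice, with drug-treated cells in the left thigh and DMSO cells in the right. Tumor measured every 3 days by calipers; volume = length × width²/2; n = 5, mean ± SEM.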

Measured: Activity

CC(C)N(CCCNC(=O)Nc1ccc(C(C)(C)C)cc1)C[C@H]1O[C@@H](n2cc(Br)c3c(N)ncnc32)[C@H](O)[C@@H]1O
active: MM1.S [1] | RPMI-8226 [2] | RPMI-8226 [3] | MM1.S [4] | MM1.S [5] | MM1.S [6] | RPMI-8226 [7] | RPMI-8226 [8] | RPMI-8226 [9] | RPMI-8226 [10] | RPMI-8226 [11] | MM1.S [12] | MM1.S [13] | RPMI-8226 [14] | RPMI-8226 [15] | RPMI-8226 [16] | MM1.S [17] | RPMI-8226 [18] | RPMI-8226 [19] | MM1.S [20] | RPMI-8226 [21] | MM1.S [22] | RPMI-8226 [23] | RPMI-8226 [24] | RPMI-8226 [25] | MM1.S [26] | RPMI-8226 [27] | RPMI-8226 [28] | MM1.S [29] | RPMI-8226 [30] | MM1.S [31] | RPMI-8226 [32] | RPMI-8226 [33] | RPMI-8226 [34] | RPMI-8226 [35] | MM1.S [36] | RPMI-8226 [37] | MM1.S [38] | MM1.S [39] | RPMI-8226 [40]

CC(C)N(C[C@H]1O[C@@H](n2cnc3c(N)ncnc32)[C@H](O)[C@@H]1O)[C@H]1C[C@@H](CCc2nc3cc(C(C)(C)C)ccc3[nH]2)C1 [PINOMETOSTAT]
active: RPMI-8226 [41] | MM1.S [42] | RPMI-8226 [43] | RPMI-8226 [44]
